System: MS2 coat protein
Assay: apparent Kd, MS2 coat protein; higher = weaker binding; RNA-MaP array; FMN 200 µM where present
Procedure, shortened: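 Two titrations, one without ligand and one with constant ligand, were run with SNAP-549-labelled MS2 coat protein from 0.7 or 1.5 nM, doubling to 3 µM. The targets were designs transcribed by stalled E. coli RNA polymerase on Illumina sequencing-chip clusters, in 100 mM Tris-HCl pH 7.5, 80 mM KCl, 4 mM MgCl2, BSA, DTT, yeast tRNA and Tween-20. The apparent Kd is the median of filtered per-cluster binding-curve fits, with green signal normalised to red-channel RNA signal and control-cluster median Fmax.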

[1] = designed as: OFF switch for flavin mononucleotide, no ligand
[2] = ligand present: flavin mononucleotide, designed as: OFF switch for flavin mononucleotide
[3] = designed as: ON switch for flavin mononucleotide, no ligand
[4] = ligand present: flavin mononucleotide, designed as: ON switch for flavin mononucleotide

Sequence | apparent Kd [1] | apparent Kd [2] | apparent Kd [3] | apparent Kd [4]
AAGUAGUGAGGAUAUACAUGGAUAUACAUUCAUGUGGACCUACAUGAGGAUCACCCAUGUAGAAGGCACUACUA | 42.6 nM | 61.6 nM | – | –
CAAAACGAGGCAGGAUAUCAAUACAUGAGGAUCACCCAUGUGUGACGUAGGCCGGUCUUCGUGACUGAGAAGGGUCUCUAGUUA | 11 nM | 40.5 nM | – | –
GGUUGGCGAGGAUAUACAUGAGGAUCACCCAUGUGGUCCUGUGGCAAAAAAAACCUUUGUAGAAGGCGCGGGUC | 354 nM | 285 nM | – | –
GCUAUCGAUGUAGGAUAUGCUAGGGAAACCCUGGCAGAAGGACAUGAGGAUCACCCAUGUCAAUGGAUGAAGAGAAGAGAUGGC | 27.8 nM | 122 nM | – | –
AGUAAGAUGCAGAAGGUGUUAGCUAGAGCUACGACAUGAGGAUCACCCAUGUACUAGAAACAGUACAAGGAUAUGCAUCUUACA | – | – | 18.1 nM | 6.28 nM
GUGACGAAUGUAGGAUAUGCUGACCAAUGGUCAGCAGAAGGACAUGAGGAUCACCCAUGUCAUCCUUAUAAUGAAUAACGUCAC | 13.5 nM | 18.6 nM | – | –
UUCUUUACCUAGGAUAUCUUCGGUACGGUCCGGAGAGAAGGAGGUACAUGAGGAUCACCCAUGUCCCUCUGAAA | 12.6 nM | 13.6 nM | – | –
CUUUUGUGAGGAUAUCAGUAGUAGAACAAUAGUACUACUACUGAGAAGGCACAUGAGGAUCACCCAUGUUCCUU | 16 nM | 35.6 nM | – | –
CCCUGAUCGAGAGGUAGGAGUGGUAGAAGGCGACCGGUGCCAGAUGACAUGAGGAUCACCCAUGUCGAGGAUAUACCACAGAAU | 7.6 nM | 11.5 nM | – | –
GCCUAGCCCAAGCCCACGGCAUCACAGGAUAUGCCGAUAACAUGAGGAUCACCCAUGUCAACUCCGCAGAAGGGUGAUAUCGUG | – | – | 75.9 nM | 10 nM
CAGCUACCCAGUAUGGGUUUAUGUGCAGAAGGCCAGGUACAUGAGGAUCACCCAUGUAAAGAUAUGGAGGAUAUGUUAGUGAAU | – | – | 17.9 nM | 6.66 nM
GUCUACAUGACAUGAGGAUCACCCAUGUGUUAUAUUUUUACUAAGGAUAUAUUUUUAAUGUUGAGAUAGAAGGUAGUUUCGGUC | 43 nM | 45.5 nM | – | –
GCCAUCCUAUGAGGAUAUGACACCGAAACGGUGUCAGAAGGCAUGUCGAUAGACAUGAGGAUCACCCAUGUUUACAGGAUGGCA | – | – | 132 nM | 22 nM
GACUACGAGGGAGGAUAUCCUCAUUAAUUUGGUGGAGAAGGCCCUCUACAUGAGGAUCACCCAUGUAUCGCUAUAGUCAGACAU | – | – | 9.92 nM | 6.95 nM
GCGCUGCAGCGGUGCACGAGACAUGAGGAUCACCCAUGUGACAGAAGGGACUUGUUAAAGGUAGGUCAGGAUAUGUCUUAAAAG | – | – | 190 nM | 59.8 nM
CCCAAACUUGGGCUUGGCGGUGCAUAGGAUAUCCUUGGACAUGAGGAUCACCCAUGUACAACUGUGGAGAAGGGUGCAGGGCCU | – | – | 31.2 nM | 8.61 nM
UGUUGUAUUACAGGAUAUCUAUGAUUUUUAUCUAGAGAAGGGUAUUCACAUGAGGAUCACCCAUGUAUAUACGAGGAAGUUGUG | – | – | 31.2 nM | 30.6 nM
GGGCCACAUGAGGAUCACCCAUGUAAGGAUAUGCUAGGGAUGGAAAAAAUUUCGCUAGGCAGAAGGUACUAAAG | 32 nM | 55.6 nM | – | –
UUUGACCUAGGAUAUACAUGAGGAUCACCCAUGUUCCGGUGGGUUAACGACAACCUCAGUAGAAGGAGGAGCUU | 31.8 nM | 58.9 nM | – | –
GUGGUUGUCGUAGGAUAUGUAGGAUAUUCCUACAUGAGGAUCACCCAUGUUCGCAUGGAAGAAGGACGGAAGGACGAUGACCAC | – | – | 156 nM | 129 nM
GAGAAGUCAGGAUAUGCAUGGCGGGACUUGCGUCGUGGCGUGCAGAAGGGACAUGAGGAUCACCCAUGUAAAGG | 143 nM | 265 nM | – | –

Sequence | apparent Kd [1] | apparent Kd [2] | apparent Kd [3] | apparent Kd [4]
AAAUAGUUACAGAAGGGCAUUUAUAAUUAUCAUUACUCUUACUAUGUUUGCAGGAUAUGUUUAACAUGAGGAUCACCCAUGUAC | – | – | 20.4 nM | 14.1 nM
AAAAAACAUGAGGAUCACCCAUGUGAGGAUAUCCAAAAGUCAAAGAAAAAGACGAAAAGGAGAAGGCACAAAAA | 72.8 nM | 84.8 nM | – | –
AAAACAUGAGGAUCACCCAUGUAAAGAUCGGUUGAUGAAGGUGAGGAUAUACAAAACUUUAUGGAGUAGAAGGCACUGGGUUGA | – | – | 109 nM | 59.3 nM
UGAUCUGUCGCAGGAUAUUACGUUCGGGAUCUCACAUGAGGAUCACCCAUGUAAGAAGGGCGAACAGCAUUCCGGGUCGGGCAA | 19.6 nM | 75.4 nM | – | –
AAUAAACAUGAGGAUCACCCAUGUCAGGAUAUGCGUCUAUCCUUAUACCAUAGAUACGGCAGAAGGGACUAAUA | 24.9 nM | 31 nM | – | –
ACUUUAUUUGAGAAGGUGAAGUGGAAACAUGAGGAUCACCCAUGUAAUAGGAAGCCUAUUUUUAUCAAGGAUAUCAAAUAAAGA | – | – | 7.89 nM | 7.86 nM
ACAUGCAAGUAGAAGGUCGGAUAUUUUGAUAACGAAGGAUAUACAGAAUCAUAUCCACAUGAUAACAUGAGGAUCACCCAUGUA | 15.2 nM | 15 nM | – | –
AUAUGAUAGAUAGGAUAUACAGUGGUUUUAUAAGUAGAAGGAUCAAAUGGGAAUUAUACAUGAGGAUCACCCAUGUUUUUGGAU | – | – | 58.6 nM | 40.4 nM
ACGACGAAAGUCGAACGAUGAUCGAGAAGGACAUGAGGAUCACCCAUGUUCCGUGUAACACGCAUGUAGGAUAUCGAUCAUCGA | 5.17 nM | 11.4 nM | – | –
AUCGUGCAGCUUUGCUGUACGCGUACAUGAGGAUCACCCAUGUAGGAUAUGGUAGGCAAAGCUUACUAGAAGGAUAUAGUGAUC | 61.9 nM | 54 nM | – | –
CUGUUAUAGGUCCAGAAUUACAACAUGAGGAUCACCCAUGUGCAGGAUAUCGGGAUAAUAAACGACGAGAAGGGCAUAGUCACG | 16.9 nM | 24.5 nM | – | –
GUGCUGCAACGGUGCACGAGACAUGAGGAUCACCCAUGUGACAGAAGGGACUUGUUAAAGGUAGGUCAGGAUAUGUCUUAAAAG | – | – | 191 nM | 53.1 nM
GUAGCAUACUGAGGAUAUUCAUACCGGAAACGGACAUGAGGAUCACCCAUGUUAUAUAAAUAUUUGGAGAAGGCAGAAUGCUAC | – | – | 19.4 nM | 13.2 nM
AAAAAGUCAGGAUAUGCGAAGGCGUCUGAUAGACGAGGCUAGCAGAAGGGACAUGAGGAUCACCCAUGUAAAGA | 27.2 nM | 55.1 nM | – | –
UUUUUGUAAGAGAAGGAGGACUUCAUGAGGAUCACCCAUGUGUUAGUACUUAGGAUAUUUGACAACAUGAGGAUCACCCAUGUC | – | – | 72 nM | 70.1 nM
UUCAUGUGAGGAUAUGUGAUCUGCUUUCUGUGUAGAUGAUCACAGAAGGCACAUGAGGAUCACCCAUGUAGAUC | 103 nM | 79.4 nM | – | –
AAAAAACAUGAGGAUCACCCAUGUCUUCGGACGUGAGGAUAUGUACAGACUUCGGUCUGUACAGAAGGCAUGUCAA | – | – | 212 nM | 25.9 nM
GGACGACACAUGAACAUGAGGAUCACCCAUGUAACUAGACAUGAGGAUAUGGAUCCUAAUUGGAUCCAGAAGGCAUGGUCGUCC | – | – | 179 nM | 31.7 nM
CCAGGCUGUGUGAGGAUAUGCUGGUCCUUGGAUCAGCAGAAGGCACAUGAGGAUCACCCAUGUGAGUAGCUUGG | 16.2 nM | 62.2 nM | – | –
AAGGACUGUAAUAAUGUAGAAAUACAUGAGGAUCACCCAUGUAAGGAUAUCGUCAGGAAUACUGACGAGAAGGUACAUCAGUCC | – | 25.8 nM | – | –
CGUGACUACAUAGGAUAUUGAUACAUGAGGAUCACCCAUGUCACCCAUUUAUAUAUUAGUGUUGACAAGAAGGAUGUGGUCACG | – | – | 16.2 nM | 7.25 nM
